This passage reports IC50, Activity and TGI results from ChEMBL document CHEMBL2311339, “Identification of GZD824 as an orally bioavailable inhibitor that targets phosphorylated and nonphosphorylated breakpoint cluster region-Abelson (Bcr-Abl) kinase and overcomes clinically acquired mutation-induced resistance against imatinib” (J Med Chem, 2013).

Assay [1] has as its system K562. As to the kind of experiment: Cytotoxicity against imatinib-resistant human K562 cells expressing BCR-ABL Q252H mutant assessed as growth inhibition after 72 hrs by CCK-8 assay. Type of assay: functional, cell-based. The conditions noted are these: K562, 72 h. Summed up: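 The K562 subline was made imatinib-resistant by 3 months of exposure to imatinib from 0.1 to 5 μM, followed by clonal selection and sequencing to confirm Q252H. Cells were seeded at about 3000 cells/well, treated 24 h later for 72 h, then given CCK-8 for 3 h. Read-out was OD450 − OD650 normalized to vehicle; IC50 is the mean of three experiments.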

A short description of assay [2]: Cytotoxicity against human KU812 cells expressing BCR-ABL assessed as growth inhibition after 72 hrs by CCK-8 assay. Type of assay: functional, cell-based. The conditions noted are these: KU812, 72 h. Summed up:
(§1)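 Log-phase human leukemia cells were seeded at about 3000 cells/well and treated 24 h later for 72 h. CCK-8 was then incubated with the cells for 3 h and read as OD450 − OD650. Viability was normalized to vehicle wells and cell-free blanks, and IC50 taken as the mean of three experiments.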

The nature of assay [3]: Cytotoxicity against human SUP-B15 cells expressing BCR-ABL assessed as growth inhibition after 72 hrs by CCK-8 assay. The note with it: SUP-B15, 72 h. The format is functional, cell-based. Summed up:
as §1
Background: Tetrazolium dyes change colour on reduction, which living cells bring about.

The next assay has as its system U-937. As to the kind of experiment: Cytotoxicity against human U937 cells […] assessed as growth inhibition after 72 hrs by CCK-8 assay. The note with it: U-937, 72 h. Type of assay: functional, cell-based. Summed up: as §1
The test system of assay [4] is K562. Nature of the assay: Cytotoxicity against human K562 cells expressing BCR-ABL assessed as growth inhibition after 72 hrs by CCK-8 assay. Type of assay: functional, cell-based. The note with it: K562, 72 h. In outline:
as §1

Another assay relates to MOLT-4. As to the kind of experiment: Cytotoxicity against human MOLT4 cells […] assessed as growth inhibition after 72 hrs by CCK-8 assay. Type of assay: functional, cell-based. The note with it: MOLT-4, 72 h. Summed up:
as §1

For another assay, the system named is HL-60. As to the kind of experiment: Cytotoxicity against human HL60 cells […] assessed as growth inhibition after 72 hrs by CCK-8 assay. The format is functional, cell-based. The conditions noted are these: HL-60, 72 h. Summed up: as §1
The nature of assay [5]: Cytotoxicity against mouse BA/F3 cells assessed as growth inhibition after 72 hrs by CCK-8 assay. The note with it: BaF3, 72 h.
Assay [6] can be described thus: Cytotoxicity against mouse BA/F3 cells expressing BCR-ABL F486S mutant assessed as growth inhibition after 72 hrs by CCK-8 assay. The note with it: BaF3, 72 h.
Assay [7] is described as follows: Cytotoxicity against mouse BA/F3 cells expressing BCR-ABL F317L mutant assessed as growth inhibition after 72 hrs by CCK-8 assay. The note with it: BaF3, 72 h.
Assay [8] is described as follows: cells. The note with it: Mus musculus, BaF3, 72 h.
Assay [9] in a line: Cytotoxicity against mouse BA/F3 cells expressing BCR-ABL E355G mutant assessed as growth inhibition after 72 hrs by CCK-8 assay. The conditions noted are these: BaF3, 72 h.
Assay [10] in a line: Cytotoxicity against mouse BA/F3 cells expressing BCR-ABL Y253H mutant assessed as growth inhibition after 72 hrs by CCK-8 assay. The note with it: BaF3, 72 h.
A short description of assay [11]: Cytotoxicity against mouse BA/F3 cells expressing BCR-ABL L248V mutant assessed as growth inhibition after 72 hrs by CCK-8 assay. The conditions noted are these: BaF3, 72 h.
Assay [12] in a line: cells. The note with it: Mus musculus, BaF3, 72 h. The source holds these as a separate data set.
The nature of assay [13]: cells. The note with it: Mus musculus, BaF3, 72 h. The source holds these as a separate data set.
A short description of assay [14]: Cytotoxicity against mouse BA/F3 cells expressing BCR-ABL E255K mutant assessed as growth inhibition after 72 hrs by CCK-8 assay. The conditions noted are these: BaF3, 72 h.
Assay [15] in a line: Cytotoxicity against mouse BA/F3 cells expressing BCR-ABL E255V mutant assessed as growth inhibition after 72 hrs by CCK-8 assay. The note with it: BaF3, 72 h.
Assay [16] can be described thus: Cytotoxicity against mouse BA/F3 cells expressing BCR-ABL E359V mutant assessed as growth inhibition after 72 hrs by CCK-8 assay. The note with it: BaF3, 72 h.
Assay [17] can be described thus: Cytotoxicity against mouse BA/F3 cells expressing BCR-ABL Y253F mutant assessed as growth inhibition after 72 hrs by CCK-8 assay. The note with it: BaF3, 72 h.
Assay [18] can be described thus: Cytotoxicity against mouse BA/F3 cells expressing BCR-ABL F317V mutant assessed as growth inhibition after 72 hrs by CCK-8 assay. The note with it: BaF3, 72 h.
A short description of assay [19]: Cytotoxicity against mouse BA/F3 cells expressing wild type BCR-ABL assessed as growth inhibition after 72 hrs by CCK-8 assay. The conditions noted are these: BaF3, 72 h.
The nature of assay [20]: Cytotoxicity against mouse BA/F3 cells expressing BCR-ABL H396R mutant assessed as growth inhibition after 72 hrs by CCK-8 assay. The note with it: BaF3, 72 h.
The nature of assay [21]: Cytotoxicity against mouse BA/F3 cells expressing BCR-ABL M351T mutant assessed as growth inhibition after 72 hrs by CCK-8 assay. The conditions noted are these: BaF3, 72 h.
For assay [22], the system named is BaF3. As to the kind of experiment: Antitumor activity against mouse BA/F3 cells expressing BCR-ABL T315I mutant allografted in SCID mouse assessed as suppression of cell proliferation at 100 mg/kg/day, po qd for 10 days relative to untreated vehicle. Type of assay: functional, organism-based. In outline:
(§2)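 Ba/F3 cells coexpressing Bcr-Abl T315I and firefly luciferase were injected iv (2 × 10^6 cells/0.1 mL saline) into SCID nude mice. At 5−7 days, mice were imaged after ip D-luciferin under halothane and randomized by signal. Dosing was oral gavage once daily for 10 days in DMSO/Cremophor/ethanol/saline vehicle. Luminescence was imaged after dosing; survival was analysed by Kaplan−Meier with log-rank test.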

Assay [23] deals with BaF3. As to the kind of experiment: Antitumor activity against mouse BA/F3 cells expressing wild type BCR-ABL allografted in SCID mouse assessed as inhibition of tumor growth at 50 mg/kg, po qd for 14 days. More on the design: dose 50 mg/kg. The format is functional, organism-based. Summed up:
(§3)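 Subcutaneous allograft: Ba/F3 cells stably carrying Bcr-Abl (WT or T315I), 2.5 × 10^7 cells/mL in saline, 0.2 mL into the right flank. Randomized at 100−200 mm3, n = 10 per group. Oral gavage once daily for 14 days in DMSO/Cremophor/ethanol/saline vehicle. Tumor volume (L × W²/2) every 2 days; unpaired t test versus vehicle.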

Assay [24] deals with BaF3. Nature of the assay: Antitumor activity against mouse BA/F3 cells expressing BCR-ABL T315I mutant allografted in SCID mouse assessed as increased survival at 100 mg/kg/day, po qd for 10 days. Type of assay: functional, organism-based. Summed up: as §2
Assay [25] concerns K562. As to the kind of experiment: Antitumor activity against human K562 cells xenografted in mouse assessed as induction of tumor stasis at 50 mg/kg, […]. The format is functional, organism-based. More on the design: dose 50 mg/kg.
Assay [26] deals with BaF3. Nature of the assay: Antitumor activity against mouse BA/F3 cells expressing BCR-ABL T315I mutant allografted in SCID mouse assessed as inhibition of tumor growth at 100 mg/kg/day, po qd for 14 days. The format is functional, organism-based. In outline: as §3

A word on the IC50: it is the midpoint of a concentration-inhibition curve.

The source made the active and inactive calls. No cut-off for these calls is given here. A value given as a limit tells only on which side of the number the result lay.

`CC(=O)O[C@H]1C(=O)[C@@]2(C)[C@H]([C@H](OC(=O)c3ccccc3)[C@]3(O)C[C@H](OC(=O)[C@H](O)[C@@H](NC(=O)c4ccccc4)c4ccccc4)C(C)=C1C3(C)C)[C@]1(OC(C)=O)CO[C@@H]1C[C@@H]2O` [PACLITAXEL]: the IC50 in the assay with K562 [1] worked out at 7 nM; in [2] it was 5.3 nM; in assay [3] it was 8 nM; with U-937, 2.3 nM; in the assay with K562 [4], 5.1 nM; in the assay with MOLT-4 it was 2.7 nM. Also, in the assay on HL-60, the IC50 was 5.8 nM.
For `Cc1nc(Nc2ncc(C(=O)Nc3c(C)cccc3Cl)s2)cc(N2CCN(CCO)CC2)n1` [DASATINIB], the IC50 was 2500 nM in assay [5]; 0.9 nM in assay [6]; 19 nM in assay [7]; 8 nM in the assay “cells [8]”; 15 nM in assay [9]; 2.3 nM in assay [10]. Besides, the IC50 was found to be 29 nM in assay [11]; 3600 nM in the assay “cells [12]”; 5.1 nM in the assay “cells [13]”; 3.2 nM in [14]; 23 nM in [15]; 1.3 nM in assay [16]. Also, the IC50 in assay [17] is 17 nM; in assay [18] it was 25 nM; in [19] it was 1.9 nM; in assay [20], 3800 nM; in assay [21], 0.2 nM.
Regarding `Cc1cn(-c2cc(NC(=O)c3ccc(C)c(Nc4nccc(-c5cccnc5)n4)c3)cc(C(F)(F)F)c2)cn1` [NILOTINIB], the IC50 in [5] was determined as 15100 nM; in assay [6] it was 9.5 nM; in [7] it was 160 nM; in assay [9] it was 130 nM; in assay [10], 1000 nM; in assay [11], 3000 nM. The IC50 in “cells [12]” was found to be 16000 nM; in the assay “cells [13]” it was 150 nM; in assay [14], 170 nM; in assay [15], 1200 nM; in assay [17], 1400 nM; in assay [18], 2900 nM. The IC50 in [19] turned out to be 22 nM; in [20], 21100 nM; in assay [21] it was 3 nM.
Regarding `Cc1ccc(NC(=O)c2ccc(CN3CCN(C)CC3)cc2)cc1Nc1nccc(-c2cccnc2)n1` [IMATINIB], the IC50 in assay [5] was 13500 nM; in assay [6] it was 1000 nM; in assay [7], 3300 nM; in the assay “cells [8]”, 3600 nM; in assay [9] it was 1600 nM; in [10], 12500 nM. The IC50 in assay [11] is 12200 nM; in the assay “cells [12]”, 12200 nM; in “cells [13]”, 5200 nM; in assay [14], 5600 nM; in [15] it was over 10000 nM; in assay [16], 590 nM. Further, the IC50 in [17] was 9200 nM; in assay [18], 9500 nM; in assay [20], 11100 nM; in assay [21], 240 nM. In addition, the result in the assay on BaF3 [22], in the assay on BaF3 [24] and in the assay on K562 [25] was inactive. The TGI result in the assay with BaF3 [23] was “Active”. For the same compound, in the assay with BaF3 [26], the TGI result was “inactive”.
